# Source: the RNAGym collection of RNA variant scans (doi:10.1126/science.aae0568)
# Fewer inactive variants are shown than the library holds.
# B1: tRNA (parent)
# chain: GUUCCGUUGGCGUAAUGGUAACGCGUCUCCCUCCUAAGGAGAAGACUGCGGGUUCGAGUCCCGUACGGAACG
# Variants of: B1
# Experiment: yeast fitness relative to wild type (ratio to wild type); higher = fitter; tRNA-Arg(CCU), competitive growth, 37 C, YPD
# In short: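 Genotype frequency changes were the basis for Darwinian fitness relative to wild type. The frequencies came from 100-nucleotide paired-end sequencing of gene amplicons from the start population and each end population of pooled yeast strains with tRNA-Arg(CCU) gene variants at the native locus. Competition ran in YPD at 37°C for 24 hours in six replicates, genotypes needed ≥ 100 starting reads, and estimates < 0.5 were set to 0.5.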
row,Variant,yeast fitness
1,U3C C31U U47C,0.864
2,U3C C27U G56A C61A,≤ 0.5
3,U3C U13A A14C A42G,≤ 0.5
4,U3C C31U C49U,0.919
5,U3C U13C U16A A45G C61A U64C,≤ 0.5
6,U3C G44C U59A,≤ 0.5
7,U3C G25C G41C C46U A65U,≤ 0.5
8,U3C C34A G44A U54A,≤ 0.5
9,U3C C27G C49G,≤ 0.5
10,U3C C27G C49A A70G,0.593
11,U3C U16G U19A A43C A57U,≤ 0.5
12,U3C U7A G44C C61U C62U G63C U64A C66U A69G,≤ 0.5
13,U3C C31U A40C,0.654
14,U3C G6C A14U G25A G38A U47A A69C,≤ 0.5
15,U3C G12A C30U G44A C61U,≤ 0.5
16,U3C C30G C62A,≤ 0.5
17,U3C G10A C22A C24G U54C,≤ 0.5
18,U3C C46U U54A,≤ 0.5
19,U3C U28A C55G,≤ 0.5
20,U3C U8C A14G U28G A36U C46U U47C C61U,0.553
21,U3C G9A C34U A65U,≤ 0.5
22,U3C C30A A65G,0.702
23,U3C G6A A14G G18C C30U C31U G48A C55G,≤ 0.5
24,U3C U28A,0.832

row,Variant,yeast fitness
1,U3C C24U U26C G63A A65G,≤ 0.5
2,U3C C46G A69U,0.807
3,U3C U13C G51C,≤ 0.5
4,U3C G41C,0.824
5,U3C G41A,0.879
6,U3C U28C C33U A45U,0.528
7,U3C U8C A45U,0.721
8,U3C U8G U32A C33G C62U,≤ 0.5
9,U3C C29G G56A C62G C66G,≤ 0.5
10,U3C C49A G51C,0.694
11,U3C G10C C30U U54A,≤ 0.5
12,U3C U8C A69U,0.81
13,U3C U13A C31U G41A A70C,0.639
14,U3C G9C C11U C29G C30A U64G A69C,≤ 0.5
15,U3C G12C,0.716
16,U3C C62U G67A,0.587
17,U3C C46A G56A,0.699
18,U3C G9A A42U A70U,≤ 0.5
19,U3C C27G G39A C46U G67A,≤ 0.5
20,U3C G23C C27G G39A C66U,≤ 0.5
21,U3C G12C A37U G51A C62U G63A,≤ 0.5
22,U3C C27U G58C A69C,0.793
23,U3C G17C C29G C49G,0.885
24,U3C C34A G52A,≤ 0.5

row,Variant,yeast fitness
1,U3C C27A C31G,0.604
2,U3C C46U,0.892
3,U3C C46U A65U,0.739
4,U3C G18A U32G A37G A43C G51A,≤ 0.5
5,U3C U13A A40C,≤ 0.5
6,U3C C31U A70G,0.812
7,U3C U8C A14G U28G A36U C46U C61U,0.549
8,U3C G9A A20C C29U G50C U59G C62U G68A,≤ 0.5
9,U3C C31U A69U,0.782
10,U3C U13A C31U G41A C61G,≤ 0.5
11,U3C C33G C60A,≤ 0.5
12,U3C C27G C33U A43U,≤ 0.5
13,U3G A14C A42U G44C,0.578
14,U3C G39A G67U,≤ 0.5
15,U3C U16G,0.823
16,U3C U13A C31U G41A C66A,≤ 0.5
17,U3C G38A C61U,0.564
18,U3C G56C,0.67
19,U3C U7C U19A G23A C29G A45U C60G C61U A69G,≤ 0.5
20,U3C C30G A43C G48A,≤ 0.5
21,U3G A15G C24G G50A,0.539
22,U3C G12A C31G U59A,0.537
23,U3C G9A A57G A65U,≤ 0.5
24,U3G A15G A21G U26C C29G C30U C49U A57U,≤ 0.5

row,Variant,yeast fitness
1,U3C C62G G68A,≤ 0.5
2,U3C G9C C11U C30G A43C U64C,≤ 0.5
3,U3C C27U C30U U53A A69C,≤ 0.5
4,U3C U59A,0.846
5,U3C U59G,0.71
6,U3C U26G G67C,≤ 0.5
7,U3C C30U C46A U54A A57G,≤ 0.5
8,U3G A14U A15U A20C C33G A40U C61G,0.543
9,U3C U7C U35C,0.505
10,U3G A20C G44C U47C C61U,≤ 0.5
11,U3C C31U G44A,0.721
12,U3C U8G U32A C33G U53A A69C,≤ 0.5
13,U3C G48A U54A,0.534
14,U3C C30A A40U,0.634
15,U3C U7A A20G C31U A57C G67C,≤ 0.5
16,U3C C31U G63A,0.771
17,U3C C30G C31U C60G C61G,0.571
18,U3C G12A A37C A45U G48C C66U G67C A70G,≤ 0.5
19,U3C G63C U64C,0.631
20,U3C U8A A43G A57U G63A,≤ 0.5
21,U3G A15G C24G G44A G50A C55U,≤ 0.5
22,U3C G18C C31G U59A G67A,≤ 0.5
23,U3C U16G U19A A43C C49U A57U,≤ 0.5
24,U3C C31U U59G,0.579

row,Variant,yeast fitness
1,U3G A15G A21U C24U U35C G38A,≤ 0.5
2,U3C G6A G18C A45U G68A,≤ 0.5
3,U3C G23C C62G,0.535
4,U3G A15G C24G G50A C55U C61U A65U,≤ 0.5
5,U3C G50A G68C,0.609
6,U3C C31U A42G,0.798
7,U3C G10C C11G C24G,≤ 0.5
8,U3C U13A A20C C30G C31A G67C,≤ 0.5
9,U3C U28A C34U G41C G51A U53A U59C A70U,≤ 0.5
10,U3C U13C,0.841
11,U3C G17A C60A C66U,≤ 0.5
12,U3C G67U,0.839
13,U3C G67C,0.783
14,U3C C55G G68C,≤ 0.5
15,U3C G25A G68C A69G,1.08
16,U3C G9C C30G A43C,≤ 0.5
17,U3C U13C A21G A43U,0.708
18,U3C U16G A21C G25C A37C A40U,≤ 0.5
19,U3C C49G U59A,≤ 0.5
20,U3C C31U,0.891
21,U3C C31G,0.86
22,U3C U19C,0.929
23,U3C U19A,1.03
24,U3C G25A A42C,≤ 0.5

row,Variant,yeast fitness
1,U3C G18A U53A U54G A70G,≤ 0.5
2,U3C G9C A70U,≤ 0.5
3,U3G A15G G23A U47C,≤ 0.5
4,U3C U32C,0.839
5,U3C G44C C60G,0.562
6,U3C U13C C24U G52A G56A,≤ 0.5
7,U3C G18A U53A U54G G63A,≤ 0.5
8,U3C U13A A45C G48A U64C,0.57
9,U3C C31G U32C G38C C46G G48C G68C,≤ 0.5
10,U3C U19A G58C C62G A70U,≤ 0.5
11,U3C G9A A69C,0.905
12,U3C C27U A69U,0.806
13,U3C C34U U53C,≤ 0.5
14,U3C C49U,0.891
15,U3C U8G U32A C33G C61U C62U,0.561
16,U3G A14U C29U A37G,≤ 0.5
17,U3C U47C C49U G51A,≤ 0.5
18,U3G A15U,0.633
19,U3G A15G,0.846
20,U3C G9A U19C,0.816
21,U3C U8C G9A A69U,0.564
22,U3C C60A C66U,0.651
23,U3C C29G C46U C49U U59G A65U G68A,≤ 0.5
24,U3G A20C A65U,0.589

row,Variant,yeast fitness
1,U3C U26G,0.868
2,U3C U26A,0.856
3,U3C U32C G58C,1.04
4,U3C G38C A57U A70G,0.622
5,U3C U13G C24U,0.559
6,U3C U13C U16A A42G C49G U54C G63C A70U,0.532
7,U3C G44C,0.908
8,U3C G44A,0.993
9,U3C C34G A65G,0.757
10,U3C U7A U28G A43U G56C A57U G67A,≤ 0.5
11,U3C U64A,0.792
12,U3C U64C,1.04
13,U3C G17U C31A,≤ 0.5
14,U3C G51C C66U,≤ 0.5
15,U3C U19A A43G,0.677
16,U3C U26G C33A C61U,≤ 0.5
17,U3C G44C A70C,0.602
18,U3C G39C,0.695
19,U3C U19C A20G,0.663
20,U3C U35G A57C A70C,≤ 0.5
21,U3C C29G C30G A37C G39A,≤ 0.5
22,U3C U13A A45C G48A,0.604
23,U3C G12A U28C G48C G63C,≤ 0.5
